Several values for one entry are separate records, joined by “and”; a condition that tells them apart may be missing. Equal values may be shown once. Activity calls are given as the source filed them.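 The calls were made as follows: active = viability under 80% at some tested dose in each replicate, a sign of cell toxicity; inconclusive = meets the active limit in only one replicate; inactive = the rest.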

One assay has as its system Bladder 5637 cells viability, CellTiter-Glo, 72 h. Description: cytotoxicity in bladder 5637 cells, dose response, cytotoxicity control for bacterial capsule biogenesis inhibitor project, cell-based, set 5 (AID 602414).
Conditions: not given
In short, it runs like this: (§1)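 Test system: bladder carcinoma 5637 cells. Times: 72 h compound exposure of cells. Measured by: CellTiter-Glo luminescence for cell viability. Evaluation: percent viability and fitted CC50. Controls: Hyamine as cytotoxic positive control, untreated cells as reference.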
As for `Cc1ccc(-c2cc(NC(=O)c3c(F)cccc3F)c(C(=O)O)s2)cc1`, the CC50 was 57.3 µM. For `COc1ccc2nc(NC(=O)c3ccco3)sc2c1`, the CC50 is 66.7 µM.

As to `CCOc1ccc(-c2cc(NC(=O)c3c(F)cccc3C(F)(F)F)c(C(=O)O)s2)cc1`, the CC50 was 62 µM. With `Cc1ccc(-c2cc(NC(=O)c3ccc(Br)o3)c(C(=O)O)s2)cc1`, the CC50 is 50.7 µM.

In the case of `O=C(O)c1sc(-c2ccc(OCC(F)(F)F)cc2)cc1NC(=O)c1c(F)cccc1F`, the CC50 was 75.2 µM.

Turning to `O=C(Nc1cc(-c2ccc(OC(F)(F)F)cc2)sc1C(=O)O)c1ccc(Br)o1`, the CC50 is 33.6 µM.

For `CCOc1ccc(-c2cc(NC(=O)c3ccc(Br)o3)c(C(=O)O)s2)cc1`, the CC50 was 58.4 µM. Same read-out and setting: then `COc1cccc2sc(NC(=O)c3ccc(Br)s3)nc12`, with 24.4 µM; and `O=C(Nc1cc(-c2ccc(OC(F)(F)F)cc2)sc1C(=O)O)c1cc2ccccc2o1`, with 40.6 µM; and `CCOc1ccc(-c2cc(NC(=O)c3ccc(Br)s3)c(C(=O)O)s2)cc1`, with 49.7 µM. Still for that read-out and setting: the result for `CC(C)c1ccc(-c2cc(NC(=O)c3ccc(Br)s3)c(C(=O)O)s2)cc1` reads 33.1 µM; that for `[N-]=[N+]=NCCOc1ccc(-c2cc(NC(=O)c3c(F)cccc3F)c(C(=O)O)s2)cc1`, 273 µM; that for `O=C(Nc1cc(-c2ccc(OC(F)(F)F)cc2)sc1C(=O)O)c1cccc(F)c1`, 52.1 µM. On the same count and under the same terms, the result for `O=C(Nc1ccncc1F)c1ccc2ncsc2c1` reads 229 µM; that for `O=C(Nc1cc(-c2ccc(C(F)(F)F)cc2)sc1C(=O)O)c1cc2ccccc2o1`, 72.1 µM; that for `CCOc1ccc2nc(NC(=O)c3ccc(Br)s3)sc2c1`, 91.2 µM. Consider `O=C(O)c1sc(-c2ccc(OCCC(F)(F)F)cc2)cc1NC(=O)c1c(F)cc(F)cc1F`, for which the CC50 is 63.6 µM. Same read-out and setting: the result for `CCOc1ccc(-c2cc(NC(=O)c3cccc(Cl)c3)c(C(=O)O)s2)cc1` reads 43.6 µM; that for `CCOc1ccc(-c2cc(NC(=O)c3c(F)cc(F)cc3F)c(C(=O)O)s2)cc1`, 76.6 µM. Same read-out and setting: then `O=C(Nc1ncccc1O)c1ccc2ncsc2c1`, with 159 µM; and `CCOc1ccc(-c2cc(NC(=O)c3ccc(OC)c(OC)c3)c(C(=O)O)s2)cc1`, with 61.8 µM. `O=C(Nc1cc(-c2ccccc2)sc1C(=O)O)c1cccc(Cl)c1`: the CC50 is 35 µM. On the same count and under the same terms, then `Cc1ccc(-c2cc(NC(=O)c3cc4ccccc4o3)c(C(=O)O)s2)cc1`, with 94.6 µM; and `CCCCOc1ccc(-c2cc(NC(=O)c3c(F)cc(F)cc3F)c(C(=O)O)s2)cc1`, with 56.2 µM; and `O=C(Nc1ccnc(Br)c1)c1ccc2ncsc2c1`, with 136 µM. The same measure, in the same setting: the result for `O=C(Nc1cc(-c2ccc(C(F)(F)F)cc2)sc1C(=O)O)c1ccc(Br)s1` reads 38.5 µM; that for `O=C(O)c1sc(-c2ccc(OC(F)(F)F)cc2)cc1NC(=O)c1c(F)cccc1F`, 51 µM; that for `CC(C)(C)c1ccc(-c2cc(NC(=O)c3cc4ccccc4o3)c(C(=O)O)s2)cc1`, 34.5 µM. With `CC(C)c1ccc(-c2cc(NC(=O)c3cc4ccccc4o3)c(C(=O)O)s2)cc1`, the CC50 was 47.2 µM.

For the molecule `CCCCOc1ccc(-c2cc(NC(=O)c3ccc(Br)o3)c(C(=O)O)s2)cc1`, the CC50 is 43.4 µM. The same measure, in the same setting: the result for `O=C(ONc1ccc(N=NC(=O)c2ccccc2O)cc1)c1ccccc1` reads 12.8 µM; that for `CC(C)c1ccc(-c2cc(NC(=O)c3cccc(F)c3)c(C(=O)O)s2)cc1`, 37.5 µM. As to `CC(C)(C)c1ccc(-c2cc(NC(=O)c3c(F)cccc3F)c(C(=O)O)s2)cc1`, the CC50 was 35.1 µM. The same measure, in the same setting: the result for `O=C(O)c1sc(-c2ccc(C(F)(F)F)cc2)cc1NC(=O)c1c(F)cccc1F` reads 44.8 µM. On the same count and under the same terms, the result for `O=C(Nc1ccnc(F)c1)c1ccc2ncsc2c1` reads 119 µM. Same read-out and setting: then `CC(C)(C)c1ccc(-c2cc(NC(=O)c3ccc(Br)s3)c(C(=O)O)s2)cc1`, with 20.5 µM; and `CCCOc1ccc(-c2cc(NC(=O)c3c(F)cc(F)cc3F)c(C(=O)O)s2)cc1`, with 85.6 µM; and `CCCCOc1ccc(-c2cc(NC(=O)c3c(F)cccc3F)c(C(=O)O)s2)cc1`, with 42.6 µM. `Cc1ccc(-c2cc(NS(=O)(=O)c3ccc(Br)s3)cs2)cc1`: the half-maximal cytotoxic concentration (CC50) is 94 µM. Consider `O=C(NCc1cc([N+](=O)[O-])ccc1O)c1cccnc1Sc1ccccc1Cl`, for which the CC50 is 51.9 µM. On the same count and under the same terms, then `O=C(Nc1cc(-c2ccc(OCCCC(F)(F)F)cc2)sc1C(=O)O)c1ccc(Br)o1`, with 38.7 µM.

With `O=S(=O)(Nc1nc2ccc(OC(F)(F)F)cc2s1)c1ccc(Br)s1`, the 50% cytotoxic concentration (CC50) was 65.9 µM. Still for that read-out and setting: the result for `O=C(Nc1ccnc(Cl)c1)c1ccc2ncsc2c1` reads 38.8 µM; that for `O=C(O)c1sc(-c2ccc(OCCCC(F)(F)F)cc2)cc1NC(=O)c1c(F)cc(F)cc1F`, 54.7 µM. Still for that read-out and setting: the result for `CC(C)c1ccc(-c2cc(NC(=O)c3c(F)cccc3F)c(C(=O)O)s2)cc1` reads 32.4 µM; that for `CCCc1ccc(-c2cc(NC(=O)c3cc(Br)c(Br)o3)c(C(=O)O)s2)cc1`, 41 µM. In the case of `Cc1ccc(-c2cc(NC(=O)c3cccc(F)c3)c(C(=O)O)s2)cc1`, the CC50 is 43.9 µM. Same read-out and setting: the result for `O=C(Nc1cc(-c2ccccc2)sc1C(=O)O)c1ccc(Br)o1` reads 53.3 µM. On the same count and under the same terms, then `O=C(Nc1ccncc1)c1ccc2ncsc2c1`, with 178 µM and 244 µM; and `CN(C(=O)c1ccc2ncsc2c1)c1ccccc1`, with 267 µM. Consider `O=C(Nc1cc(-c2ccc(OCC(F)(F)F)cc2)sc1C(=O)O)c1ccc(Br)o1`, for which the CC50 is 50 µM. On to `CCOc1ccc(-c2cc(NC(=O)c3cc4ccccc4o3)c(C(=O)O)s2)cc1`, for which the CC50 was 193 µM. The same measure, in the same setting: the result for `CCCc1ccc(-c2cc(NC(=O)c3c(F)cc(F)cc3F)c(C(=O)O)s2)cc1` reads 69.9 µM.

`O=C(Nc1cc(-c2ccc(C(F)(F)F)cc2)sc1C(=O)O)c1cccc(F)c1`: the CC50 is 35.1 µM.

For the molecule `COc1ccc(-c2cc(NC(=O)c3cccc(F)c3)c(C(=O)O)s2)cc1`, the CC50 was 44.8 µM. Same read-out and setting: then `O=C(O)c1sc(-c2ccc(OCCC(F)(F)F)cc2)cc1NC(=O)c1c(F)cccc1F`, with 68.4 µM; and `COc1ccc(-c2cc(NC(=O)c3ccc(Br)o3)c(C(=O)O)s2)cc1`, with 50.5 µM; and `O=C(Nc1cc(-c2ccccc2)sc1C(=O)O)c1ccc2c(c1)OCCO2`, with 121 µM. The same measure, in the same setting: then `CCOc1ccc(-c2cc(NC(=O)c3cccc(F)c3)c(C(=O)O)s2)cc1`, with 55.6 µM. On the same count and under the same terms, the result for `Cc1ccc(-c2cc(NC(=O)c3ccc(Br)s3)c(C(=O)O)s2)cc1` reads 66 µM. As to `O=C(O)c1sc(-c2ccc(OCCCC(F)(F)F)cc2)cc1NC(=O)c1c(F)cccc1F`, the CC50 is 241 µM.

Consider `O=C(O)c1sc(-c2ccc(OCC(F)(F)F)cc2)cc1NC(=O)c1c(F)cc(F)cc1F`, for which the CC50 is 161 µM. `COc1cccc2sc(NCc3ccc(Br)s3)nc12`: the CC50 is 165 µM.

For `O=C(Nc1cc(-c2ccc(OCCC(F)(F)F)cc2)sc1C(=O)O)c1ccc(Br)o1`, the CC50 is 41.7 µM. Still for that read-out and setting: then `CC(C)c1ccc(-c2cc(NC(=O)c3ccc(Br)o3)c(C(=O)O)s2)cc1`, with 50.4 µM; and `CC(C)(C)c1ccc(-c2cc(NC(=O)c3cccc(F)c3)c(C(=O)O)s2)cc1`, with 21.1 µM; and `COc1ccc(-c2cc(NC(=O)c3cc4ccccc4o3)c(C(=O)O)s2)cc1`, with 284 µM. On the same count and under the same terms, the result for `O=C(Nc1cc(-c2ccc(OCCCC(F)(F)F)cc2)sc1C(=O)O)c1cc(Br)c(Br)o1` reads 26.6 µM and 251 µM.

As to `O=C(O)c1sc(-c2ccc(C(F)(F)F)cc2)cc1NS(=O)(=O)c1ccc(Br)s1`, the CC50 is 45.2 µM.

With `COc1ccc(-c2cc(NC(=O)c3c(F)cccc3F)c(C(=O)O)s2)cc1`, the CC50 was 53.3 µM. On the same count and under the same terms, then `O=S(=O)(Nc1nc2ccc(F)cc2s1)c1ccc(Br)s1`, with 135 µM. With `CCCc1ccc(-c2cc(NC(=O)c3ccc(Br)o3)c(C(=O)O)s2)cc1`, the CC50 was 46.4 µM.

For the molecule `COc1ccc2nc(NC(=O)c3cccs3)sc2c1`, the CC50 is 29.3 µM. Take `O=C(Nc1cc(-c2ccc(C(F)(F)F)cc2)sc1C(=O)O)c1ccc(Br)o1`: the CC50 was 47.5 µM.

For the molecule `CCCc1ccc(-c2cc(NC(=O)c3c(F)cccc3F)c(C(=O)O)s2)cc1`, the CC50 is 54.9 µM. For the molecule `CCOc1ccc(-c2cc(NC(=O)c3c(F)cccc3F)c(C(=O)O)s2)cc1`, the CC50 was 42.1 µM and 51.6 µM. Same read-out and setting: the result for `CCCCOc1ccc(-c2cc(NC(=O)c3cc(Br)c(Br)o3)c(C(=O)O)s2)cc1` reads 31.7 µM; that for `O=C(Nc1cc(-c2ccccc2)sc1C(=O)O)c1cccs1`, 34.7 µM.

Tested on in a further assay: not listed separately
The description is as above. Conditions: Bladder 5637 cells viability, CellTiter-Glo, 72 h; at 150 µM (top of the series). The procedure, abridged: as §1
Turning to `O=C(Nc1nc2ccc(Br)cc2s1)c1cc(Br)c(Br)s1`, the viability was 110% (inactive).

Staying with this assay, now noted: Bladder 5637 cells viability, CellTiter-Glo, 72 h; at 300 µM (top of the series).
For `O=C(Nc1ccc2ncsc2c1)c1ccncc1`, the viability is 119% (inactive).
